Data from ChEMBL document CHEMBL1132203, “Synthesis and biological properties of novel pyridinioalkanoyl thiolesters (PATE) as anti-HIV-1 agents that target the viral nucleocapsid protein zinc fingers” (J Med Chem, 1999).

Columns and labels:
[1] = test system: Human immunodeficiency virus 1; assay: Effective antiviral concentration against HIV-1 infected CEM-SS cells; format: functional, organism-based; conditions: Human immunodeficiency virus 1, CEM-SS
How it was run: (§1)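 CEM-SS cells infected with HIV-1 RF at MOI 0.01, scored by XTT dye-reduction cytoprotection. EC50 is the concentration giving 50% protection of infected cells. IC50 is the concentration causing 50% cytotoxicity (growth inhibition). High test concentration 316 μM.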

[2] = test system: Human immunodeficiency virus 1; assay: Antiviral activity against HIV-1 infected CEM-SS cells was determined in XTT cytoprotection assay; format: functional, organism-based; conditions: Human immunodeficiency virus 1, CEM-SS; how it was run: as §1
[3] = test system: Human immunodeficiency virus 1; assay: Nucleocapsid p7 protein (NCp7) zinc finger domain reactivity was measured by Trp37 fluorescence assay expressed as the average decrease in relative fluorescence units over 30 min; format: functional
How it was run: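 Recombinant HIV-1 NCp7 (pET3A construct expressed in E. coli BL21); intrinsic fluorescence of Trp37 in the C-terminal zinc finger monitored over 30 min after compound addition. Value is the mean fall in relative fluorescence units per minute across 30 min, taken as a readout of Zn ejection. Dithiane or DIBA-1 served as reference. Where glutathione pretreatment was used, 2 mM compound was held 2 h at 37 °C with 2–8 M excess reduced glutathione, then diluted 40-fold to 50 μM final compound.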

[4] = target: Human immunodeficiency virus type 1 reverse transcriptase (Human immunodeficiency virus 1, UniProt Q72547); assay: 50% Inhibitory activity against reverse transcriptase; No inhibition at a highest dose of 100 uM
How it was run: (§2)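 Top test level 100 μM; IC50 is the concentration inhibiting 50% of the indicated activity, with reference inhibitors run as positive controls. Integrase uses recombinant HIV-1 integrase, scored on 3'-processing and strand transfer. Protease uses recombinant HIV-1 protease cleaving the peptide Ala-Ser-Glu-Asn-Try-Pro-Ile-Val-amide, read by HPLC. Reverse transcriptase uses recombinant HIV-1 RT on rAdT and rCdG template/primers.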

[5] = target: Human immunodeficiency virus type 1 integrase (Human immunodeficiency virus 1, UniProt Q7ZJM1); assay: 50% Inhibitory activity against Integrase; No inhibition at a highest dose of 100 uM; how it was run: as §2
Chain of Human immunodeficiency virus type 1 integrase (Q7ZJM1 whole entry): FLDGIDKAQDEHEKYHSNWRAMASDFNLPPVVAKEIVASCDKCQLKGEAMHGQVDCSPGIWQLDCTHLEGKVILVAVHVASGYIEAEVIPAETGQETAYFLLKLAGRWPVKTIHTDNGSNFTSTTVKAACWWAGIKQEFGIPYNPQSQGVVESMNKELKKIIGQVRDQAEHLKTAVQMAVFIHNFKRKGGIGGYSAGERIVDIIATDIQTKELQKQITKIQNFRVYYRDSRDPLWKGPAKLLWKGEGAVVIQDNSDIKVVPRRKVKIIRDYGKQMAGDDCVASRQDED

[6] = target: Human immunodeficiency virus type 1 protease (Human immunodeficiency virus 1, UniProt Q72874); assay: 50% Inhibitory activity against protease; No inhibition at a highest dose of 100 uM; how it was run: as §2
[7] = 50% Inhibitory activity against attachment; No inhibition at a highest dose of 100 uM
[8] = 50% Inhibitory activity against fusion; No inhibition at a highest dose of 100 uM

| SMILES | EC50 [1] [µM] | IC50 [2] [µM] | Activity [3] [RFU min-1] | IC50 [4] | IC50 [5] | Zinc finger reactivity [3] [RFU min-1] | IC50 [6] | IC50 [7] | IC50 [8] |
| --- | --- | --- | --- | --- | --- | --- | --- | --- | --- |
| Nc1ccc(S(=O)(=O)c2ccc(NC(=O)c3ccccc3SSc3ccccc3C(=O)Nc3ccc(S(=O)(=O)c4ccc(N)cc4)cc3)cc2)cc1 | 4.3 | > 316 | 3.3 |  |  |  |  |  |  |
| NS(=O)(=O)c1ccc(CCn2sc3ccccc3c2=O)cc1 | 2 | 45.5 | 2.7 |  |  |  |  |  |  |
| CC(=O)NS(=O)(=O)c1ccc(NC(=O)c2ccccc2SC(=O)c2ccccc2)cc1 | 2.6 | 45.7 | 2.2 |  |  |  |  |  |  |
| CC(=O)NS(=O)(=O)c1ccc(NC(=O)c2ccccc2SC(=O)CCCCBr)cc1 | 3.8 | 184 |  | No inhibition | No inhibition | 1.8 | No inhibition | No inhibition | No inhibition |
| CC(=O)NS(=O)(=O)c1ccc(NC(=O)c2ccccc2SC(=O)CCC[n+]2ccccc2)cc1.[Br-] | 10.1 | 175 | 2.2 |  |  |  |  |  |  |
| O=C(CCCCBr)Sc1ccccc1C(=O)Nc1ccc(S(=O)(=O)c2ccc([N+](=O)[O-])cc2)cc1 | 1.6 | 21.7 | 1 |  |  |  |  |  |  |
| CC(=O)Nc1ccc(S(=O)(=O)c2ccc(NC(=O)c3ccccc3SC(=O)CCCC[n+]3ccccc3)cc2)cc1.[Br-] | 4.6 | 288 | 1.7 |  |  |  |  |  |  |
| CC(=O)NS(=O)(=O)c1ccc(NC(=O)c2ccccc2SC(=O)CCCC[n+]2cccc(Cl)c2)cc1.[Br-] | 54 | 264 | 0.2 |  |  |  |  |  |  |
| CC(=O)NS(=O)(=O)c1ccc(NC(=O)c2ccccc2SC(=O)CCCCC[n+]2ccccc2)cc1.[Br-] | 10.5 | 69.7 | 1.9 |  |  |  |  |  |  |
| O=C(CCCC[n+]1ccccc1)Sc1ccccc1C(=O)Nc1ccc(S(=O)(=O)c2ccc(NS(=O)(=O)Cc3ccccc3[N+](=O)[O-])cc2)cc1.[Br-] | 2.9 | > 316 | 0.86 |  |  |  |  |  |  |
| O=C(Nc1ccc(S(=O)(=O)c2ccc(NC(=O)c3ccccc3SSc3ccccc3C(=O)Nc3ccc(S(=O)(=O)c4ccc(NC(=O)c5cc([N+](=O)[O-])cc([N+](=O)[O-])c5)cc4)cc3)cc2)cc1)c1cc([N+](=O)[O-])cc([N+](=O)[O-])c1 | 240 | > 316 | 1.6 |  |  |  |  |  |  |
| CC(=O)Nc1ccc(S(=O)(=O)c2ccc(NC(=O)c3ccccc3SSc3ccccc3C(=O)Nc3ccc(S(=O)(=O)c4ccc(NC(C)=O)cc4)cc3)cc2)cc1 | 1.5 | 160 | 5.9 |  |  |  |  |  |  |
| NS(=O)(=O)c1ccc(NC(=O)CNC(=O)c2ccccc2SSc2ccccc2C(=O)NCC(=O)Nc2ccc(S(N)(=O)=O)cc2)cc1 | 1.6 | 17.6 | 7.9 |  |  |  |  |  |  |
| O=c1c2ccccc2sn1-c1ccc(S(=O)(=O)c2ccc(NS(=O)(=O)Cc3ccccc3[N+](=O)[O-])cc2)cc1 | 3.2 | 59.5 | 2 |  |  |  |  |  |  |
| COc1ccc(C(=O)Nc2ccc(S(=O)(=O)c3ccc(NC(=O)c4ccccc4SSc4ccccc4C(=O)Nc4ccc(S(=O)(=O)c5ccc(NC(=O)c6ccc(OC)cc6)cc5)cc4)cc3)cc2)cc1 | 3.8 | 79.6 | 6.9 |  |  |  |  |  |  |
| CC(=O)NS(=O)(=O)c1ccc(NC(=O)c2ccccc2SC(C)=O)cc1 | 2.8 | 56.7 | 4.2 |  |  |  |  |  |  |
| CC(=O)NS(=O)(=O)c1ccc(NC(=O)c2ccccc2SC(=O)CCCC[n+]2ccccc2)cc1.[Br-] | 6.2 | > 316 |  | No inhibition | No inhibition | 3.6 | No inhibition | No inhibition |  |
| O=C(Nc1ccc(S(=O)(=O)c2ccc(NC(=O)c3ccccc3SSc3ccccc3C(=O)Nc3ccc(S(=O)(=O)c4ccc(NC(=O)c5ccc([N+](=O)[O-])cc5)cc4)cc3)cc2)cc1)c1ccc([N+](=O)[O-])cc1 | 78 | > 316 | 2.9 |  |  |  |  |  |  |
| CC(=O)NS(=O)(=O)c1ccc(NC(=O)c2ccccc2SC(=O)CCCl)cc1 | 4.2 | 62 | 9.2 |  |  |  |  |  |  |
| NS(=O)(=O)c1ccc(CNC(=O)c2ccccc2SSc2ccccc2C(=O)NCc2ccc(S(N)(=O)=O)cc2)cc1 | 0.33 | 19.4 | 3.3 |  |  |  |  |  |  |
| NS(=O)(=O)c1ccc(Cn2sc3ccccc3c2=O)cc1 | 13.8 | 53.7 | 2.7 |  |  |  |  |  |  |
| O=C(CCCC[n+]1ccccc1)Sc1ccccc1C(=O)Nc1ccc(S(=O)(=O)c2ccc([N+](=O)[O-])cc2)cc1.[Br-] | 5.5 | > 316 |  | No inhibition | No inhibition | 4.1 |  | No inhibition |  |
